Converted amounts (≈) assume the structure as drawn. The source made the active and inactive calls. No cut-off for these calls is given here.
Assays:
[1] = system: NIH3T3; assay: Cytotoxicity against mouse NIH/3T3 cells after 48 hrs by SRB assay; type: cell-based; settings: NIH3T3, 48 h
[2] = system: Bacillus cereus; assay: Antibacterial activity against Bacillus cereus after 24 hrs by agar dilution method; type: functional
[3] = system: Staphylococcus epidermidis; assay: Antibacterial activity against Staphylococcus albus after 24 hrs by agar dilution method; type: functional
[4] = system: Staphylococcus aureus; assay: Antibacterial activity against Staphylococcus aureus after 24 hrs by agar dilution method; type: functional
[5] = system: Pseudomonas aeruginosa; assay: Antibacterial activity against Pseudomonas aeruginosa after 24 hrs by agar dilution method; type: functional
[6] = system: Escherichia coli; assay: Antibacterial activity against Escherichia coli after 24 hrs by agar dilution method; type: functional
[7] = Antioxidant activity assessed as ferric ion reducing ability after 20 mins by spectrophotometric analysis; type: functional
[8] = Antioxidant activity assessed as ferric ion reducing ability at 1 to 50 uM after 20 mins by spectrophotometric analysis; type: functional
[9] = system: Radical scavenging activity; assay: Antioxidant activity assessed as DPPH radical scavenging activity after 30 mins by spectrophotometric analysis; type: functional
Summary of the method: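 DPPH radical bleaching followed as loss of absorbance at 517 nm; IC50 derived; mean ± SD, n = 3.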

[10] = Antioxidant activity assessed as hydroxyl radical scavenging activity after 1 hr by spectrophotometric analysis; type: functional
[11] = Antioxidant activity assessed as superoxide radical anion scavenging activity by spectrophotometric analysis; type: functional

MIC [2] [µM] | MIC [3] [µM] | MIC [4] [µM] | MIC [5] [µM] | MIC [6] [µM] | EC50 [9] [µM] | EC50 [10] [µM] | EC50 [11] [µM] | Structure (SMILES) | IC50 [1] [µM] | MBC [2] [µM] | MBC [3] [µM] | MBC [4] [µM] | MBC [6] [µM] | Activity [7] | Activity [8] | MBC [5] [µM]
25 (≈ 5.66 µg/mL) | 100 (≈ 22.6 µg/mL) | 1.56 (≈ 0.353 µg/mL) | > 200 | 6.25 (≈ 1.41 µg/mL) | 30 | 124 | 169 | Oc1ccc2[nH]c(-c3ccccc3O)nc2c1 | > 200 | 25 (≈ 5.66 µg/mL) | > 200 | 1.56 (≈ 0.353 µg/mL) | 25 (≈ 5.66 µg/mL) | Dose-dependent effect | Active | 
> 200 | > 200 | > 200 | > 200 | > 200 | > 200 | > 200 | > 200 | COc1cc(OC)cc(-c2nc3cc(OC)ccc3[nH]2)c1 | > 200 |  |  |  |  |  |  | 
50 (≈ 13.5 µg/mL) | > 200 | 100 (≈ 27 µg/mL) | > 200 | > 200 | 58 | > 200 | > 200 | COc1ccc2[nH]c(-c3ccc(O)c(OC)c3)nc2c1 | > 200 | 200 (≈ 54.1 µg/mL) |  | 200 (≈ 54.1 µg/mL) |  |  |  | 
50 (≈ 10.5 µg/mL) | > 200 | 1.56 (≈ 0.328 µg/mL) | > 200 | 100 (≈ 21 µg/mL) | 42 | > 200 | > 200 | Oc1ccc2[nH]c(-c3ccccc3)nc2c1 | > 200 | 100 (≈ 21 µg/mL) |  | 1.56 (≈ 0.328 µg/mL) | > 200 | Dose-dependent effect | Active | 
> 200 | > 200 | 100 (≈ 19.4 µg/mL) | > 200 | 6.25 (≈ 1.21 µg/mL) | > 200 | > 200 | > 200 | c1ccc(-c2nc3ccccc3[nH]2)cc1 | > 200 |  |  | > 200 | 100 (≈ 19.4 µg/mL) |  |  | 
25 (≈ 6.06 µg/mL) | > 200 | 0.78 (≈ 0.189 µg/mL) | > 200 | > 200 | 26 | > 200 | > 200 | Oc1cc(O)cc(-c2nc3cc(O)ccc3[nH]2)c1 | > 200 | 25 (≈ 6.06 µg/mL) |  | 0.78 (≈ 0.189 µg/mL) |  | Dose-dependent effect | Active | 
50 (≈ 12.7 µg/mL) | 100 (≈ 25.4 µg/mL) | 25 (≈ 6.36 µg/mL) | > 200 | 6.25 (≈ 1.59 µg/mL) | > 200 | > 200 | > 200 | COc1ccc(-c2nc3cc(OC)ccc3[nH]2)cc1 | > 200 | 200 (≈ 50.9 µg/mL) | > 200 | 200 (≈ 50.9 µg/mL) | 100 (≈ 25.4 µg/mL) |  |  | 
100 (≈ 25.6 µg/mL) | > 200 | > 200 | > 200 | > 200 | 23 | > 200 | > 200 | COc1ccc(O)cc1-c1nc2cc(O)ccc2[nH]1 | > 200 | > 200 |  |  |  | Dose-dependent effect | Active | 
25 (≈ 6.01 µg/mL) | > 200 | 100 (≈ 24 µg/mL) | > 200 | 12.5 (≈ 3 µg/mL) | > 200 | > 200 | > 200 | COc1ccc2[nH]c(-c3cccc(O)c3)nc2c1 | > 200 | 200 (≈ 48.1 µg/mL) |  | 200 (≈ 48.1 µg/mL) | 100 (≈ 24 µg/mL) |  |  | 
50 (≈ 10.5 µg/mL) | > 200 | 0.39 (≈ 0.082 µg/mL) | > 200 | 12.5 (≈ 2.63 µg/mL) | > 200 | > 200 | > 200 | Oc1cccc(-c2nc3ccccc3[nH]2)c1 | > 200 | 200 (≈ 42 µg/mL) |  | 0.78 (≈ 0.164 µg/mL) | 100 (≈ 21 µg/mL) |  |  | 
50 (≈ 12 µg/mL) | > 200 | 100 (≈ 24 µg/mL) | > 200 | 12.5 (≈ 3 µg/mL) | > 200 | > 200 | > 200 | COc1ccc2[nH]c(-c3ccc(O)cc3)nc2c1 | > 200 | 200 (≈ 48.1 µg/mL) |  | 200 (≈ 48.1 µg/mL) | 100 (≈ 24 µg/mL) |  |  | 
50 (≈ 11.2 µg/mL) | > 200 | > 200 | > 200 | 25 (≈ 5.61 µg/mL) | > 200 | > 200 | > 200 | COc1ccc2[nH]c(-c3ccccc3)nc2c1 | > 200 | 200 (≈ 44.9 µg/mL) |  |  | 100 (≈ 22.4 µg/mL) |  |  | 
50 (≈ 11.2 µg/mL) | 100 (≈ 22.4 µg/mL) | 1.56 (≈ 0.35 µg/mL) | > 200 | 12.5 (≈ 2.8 µg/mL) | > 200 | > 200 | > 200 | COc1ccc(-c2nc3ccccc3[nH]2)cc1 | > 200 | 100 (≈ 22.4 µg/mL) | 100 (≈ 22.4 µg/mL) | 1.56 (≈ 0.35 µg/mL) | 50 (≈ 11.2 µg/mL) |  |  | 
 |  |  |  |  | 36 | 65 | > 200 | CC(C)(C)c1cc(O)ccc1O [E319] |  |  |  |  |  | Dose-dependent effect |  | 
200 (≈ 48.1 µg/mL) | > 200 | > 200 | > 200 | 100 (≈ 24 µg/mL) | > 200 | 190 | 87 | COc1ccc2[nH]c(-c3ccccc3O)nc2c1 | > 200 | > 200 |  |  | > 200 |  |  | 
> 200 | > 200 | > 200 | > 200 | 25 (≈ 5.26 µg/mL) | > 200 | > 200 | 122 | Oc1ccccc1-c1nc2ccccc2[nH]1 | > 200 |  |  |  | 100 (≈ 21 µg/mL) |  |  | 
25 (≈ 7.11 µg/mL) | 100 (≈ 28.4 µg/mL) | 50 (≈ 14.2 µg/mL) | > 200 | > 200 | > 200 | > 200 | > 200 | COc1ccc2[nH]c(-c3ccc(OC)c(OC)c3)nc2c1 | > 200 | 100 (≈ 28.4 µg/mL) | > 200 | 200 (≈ 56.9 µg/mL) |  |  |  | 
> 200 | 100 (≈ 28.4 µg/mL) | 6.25 (≈ 1.78 µg/mL) | > 200 | > 200 | > 200 | > 200 | > 200 | COc1ccc(-c2nc3cc(OC)ccc3[nH]2)c(OC)c1 | > 200 |  | 200 (≈ 56.9 µg/mL) | 50 (≈ 14.2 µg/mL) |  |  |  | 
> 200 | > 200 | 12.5 (≈ 2.63 µg/mL) | > 200 | 25 (≈ 5.26 µg/mL) | > 200 | > 200 | > 200 | Oc1ccc(-c2nc3ccccc3[nH]2)cc1 | > 200 |  |  | 50 (≈ 10.5 µg/mL) | 100 (≈ 21 µg/mL) |  |  | 
50 (≈ 12.8 µg/mL) | 100 (≈ 25.6 µg/mL) | 50 (≈ 12.8 µg/mL) | > 200 | 6.25 (≈ 1.6 µg/mL) | 129 | > 200 | 189 | COc1ccc2[nH]c(-c3ccc(O)cc3O)nc2c1 | > 200 | 100 (≈ 25.6 µg/mL) | 200 (≈ 51.3 µg/mL) | 100 (≈ 25.6 µg/mL) | 100 (≈ 25.6 µg/mL) |  |  | 
100 (≈ 28.4 µg/mL) | > 200 | 6.25 (≈ 1.78 µg/mL) | > 200 | > 200 | > 200 | > 200 | > 200 | COc1ccc(OC)c(-c2nc3cc(OC)ccc3[nH]2)c1 | > 200 | 200 (≈ 56.9 µg/mL) |  | 50 (≈ 14.2 µg/mL) |  |  |  | 

Structure (SMILES) | MIC [2] [µM] | MIC [3] [µM] | MIC [4] [µM] | MIC [5] [µM] | MIC [6] [µM] | EC50 [9] [µM] | EC50 [10] [µM] | EC50 [11] [µM] | IC50 [1] [µM] | MBC [2] [µM] | MBC [3] [µM] | MBC [4] [µM] | MBC [6] [µM] | Activity [7] | Activity [8] | MBC [5] [µM]
O=C(O)c1cn(C2CC2)c2cc(N3CCNCC3)c(F)cc2c1=O [CIPROFLOXACIN] | 0.39 (≈ 0.129 µg/mL) | 0.39 (≈ 0.129 µg/mL) | 0.39 (≈ 0.129 µg/mL) | 0.78 (≈ 0.258 µg/mL) | 0.39 (≈ 0.129 µg/mL) |  |  |  | > 200 | 0.39 (≈ 0.129 µg/mL) | 0.39 (≈ 0.129 µg/mL) | 0.39 (≈ 0.129 µg/mL) | 0.39 (≈ 0.129 µg/mL) |  |  | 0.78 (≈ 0.258 µg/mL)
